Laboratory results from ChEMBL document CHEMBL1921785, “Exploration of in vitro time point quantitative evaluation of newly synthesized benzimidazole and benzothiazole derivatives as potential antibacterial agents” (2011).

How the values were obtained:
Format in all cases: functional
Vibrio cholerae [1] = experiment: Bactericidal activity against Vibrio cholerae MTCC 3904 assessed as time required to complete extermination of bacteria at 0.2 mg/mL by time-kill assay
Staphylococcus aureus [2] = experiment: Antibacterial activity against Staphylococcus aureus MTCC 3160 assessed as zone of growth inhibition at 0.2 mg/ml after 18 to 24 hrs by Kirby-Bauer agar diffusion method; conditions: read-out: DIZ
Outline: (§1)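 Kirby-Bauer disc diffusion on Mueller-Hinton agar, following CLSI 2007 guidelines, with ciprofloxacin as reference drug. Read-out is the diameter of the zone of growth inhibition in mm.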

Vibrio cholerae [3] = experiment: Antibacterial activity against Vibrio cholerae MTCC 3904 assessed as zone of growth inhibition at 0.2 mg/ml after 18 to 24 hrs by Kirby-Bauer agar diffusion method; conditions: read-out: DIZ
Bacillus cereus [4] = experiment: Bactericidal activity against Bacillus cereus MTCC 430 assessed as log reduction in bacterial count at 0.2 mg/mL up to 48 hrs by time-kill assay
Outline: (§2)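 Time-kill by pour plate. Overnight 37 °C cultures in Mueller-Hinton broth were dosed at about 0.2 mg/mL and incubated at 37 °C for up to 72 h, with broth replenished every 24 h. Samples were taken over time, serially diluted, and pour-plated on MHA at 37 °C for 18–24 h. Colonies were counted as CFU/ml against untreated culture controls.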

Escherichia coli [5] = experiment: Antibacterial activity against Escherichia coli MTCC 1610 assessed as zone of growth inhibition at 0.2 mg/ml after 18 to 24 hrs by Kirby-Bauer agar diffusion method; conditions: read-out: DIZ; outline: as §1
Shigella dysenteriae [6] = experiment: Antibacterial activity against Shigella dysenteriae assessed as zone of growth inhibition at 0.2 mg/ml after 18 to 24 hrs by Kirby-Bauer agar diffusion method; conditions: read-out: DIZ
Bacillus cereus [7] = experiment: Antibacterial activity against Bacillus cereus MTCC 430 assessed as zone of growth inhibition at 0.2 mg/ml after 18 to 24 hrs by Kirby-Bauer agar diffusion method; conditions: read-out: DIZ; outline: as §1
Bacillus cereus [8] = experiment: Bactericidal activity against Bacillus cereus MTCC 430 assessed as time required to complete extermination of bacteria at 0.2 mg/mL by time-kill assay; outline: as §2
Shigella dysenteriae [9] = experiment: Bactericidal activity against Shigella dysenteriae assessed as time required to complete extermination of bacteria at 0.2 mg/mL by time-kill assay
Staphylococcus aureus [10] = experiment: Bactericidal activity against Staphylococcus aureus MTCC 3160 assessed as time required to complete extermination of bacteria at 0.2 mg/mL by time-kill assay; outline: as §2
Shigella dysenteriae [11] = experiment: Bactericidal activity against Shigella dysenteriae assessed as time required to complete extermination of bacteria by time-kill assay
Staphylococcus aureus [12] = experiment: Bactericidal activity against Staphylococcus aureus MTCC 3160 assessed as time required to complete extermination of bacteria by time-kill assay; outline: as §2
Bacillus cereus [13] = experiment: Antibacterial activity against Bacillus cereus MTCC 430 assessed as zone of growth inhibition after 18 to 24 hrs by Kirby-Bauer agar diffusion method; outline: as §1
Vibrio cholerae [14] = experiment: Bactericidal activity against Vibrio cholerae MTCC 3904 assessed as time required to complete extermination of bacteria by time-kill assay
Bacillus cereus [15] = experiment: Bactericidal activity against Bacillus cereus MTCC 430 assessed as time required to complete extermination of bacteria by time-kill assay; outline: as §2
Shigella dysenteriae [16] = experiment: Antibacterial activity against Shigella dysenteriae assessed as zone of growth inhibition at after 18 to 24 hrs by Kirby-Bauer agar diffusion method
Vibrio cholerae [17] = experiment: Antibacterial activity against Vibrio cholerae MTCC 3904 assessed as zone of growth inhibition after 18 to 24 hrs by Kirby-Bauer agar diffusion method
Escherichia coli [18] = experiment: Bactericidal activity against Escherichia coli MTCC 1610 assessed as time required to complete extermination of bacteria at 0.2 mg/mL by time-kill assay; outline: as §2

Row | SMILES | zone of inhibition at 200 µg/mL (Staphylococcus aureus [2]) [mm] | zone of inhibition at 200 µg/mL (Vibrio cholerae [3]) [mm] | zone of inhibition at 200 µg/mL (Shigella dysenteriae [6]) [mm] | zone of inhibition at 200 µg/mL (Bacillus cereus [7]) [mm] | also measured
1 | c1ccc(Cn2c(-c3ccccc3)nc3ccccc32)cc1 | 10 | 33 | 23 | 22 | Time (Vibrio cholerae [1]): <24 h; log reduction in bacterial count (Bacillus cereus [4]): 3; zone of inhibition at 200 µg/mL (Escherichia coli [5]): 19 mm
2 | O=[N+]([O-])c1cccc(Cn2c(-c3cccc([N+](=O)[O-])c3)nc3ccccc32)c1 | 10 | 13 |  |  | 
3 | Oc1ccc(-c2nc3ccccc3s2)cc1 |  | 18 |  | 19 | Time (Bacillus cereus [8]): <24 h
4 | Fc1ccc(Cn2c(-c3ccc(F)cc3)nc3ccccc32)cc1 | 10 |  |  | 18 | 
5 | CCc1ccccc1-c1nc2ccccc2s1 | 13 | 16 | 35 | 21 | Time (Shigella dysenteriae [9]): 72 h; log reduction in bacterial count (Bacillus cereus [4]): 3; zone of inhibition at 200 µg/mL (Escherichia coli [5]): 11 mm
6 | CC(C)(C)c1ccc(Cn2c(-c3ccc(C(C)(C)C)cc3)nc3ccccc32)cc1 |  | 21 | 13 | 12 | zone of inhibition at 200 µg/mL (Escherichia coli [5]): 17 mm
7 | COc1cc(-c2nc3ccccc3s2)cc(OC)c1OC |  |  | 23 |  | 
8 | CCOc1ccc(-c2nc3ccccc3s2)cc1 | 16 | 15 | 16 | 22 | log reduction in bacterial count (Bacillus cereus [4]): 3; zone of inhibition at 200 µg/mL (Escherichia coli [5]): 12 mm; Time (Staphylococcus aureus [10]): <48 h
9 | COc1ccc(Br)cc1-c1nc2ccccc2s1 | 12 | 17 |  | 21 | 
10 | C(=C/c1nc2ccccc2n1C/C=C/c1ccccc1)/c1ccccc1 |  | 11 |  | 14 | 
11 | c1coc(Cn2c(-c3ccco3)nc3ccccc32)c1 | 10 | 13 | 12 |  | Time (Staphylococcus aureus [10]): <48 h
12 | Oc1ccc(Br)cc1Cn1c(-c2cc(Br)ccc2O)nc2ccccc21 |  |  |  | 33 | Time (Bacillus cereus [8]): <24 h; zone of inhibition at 200 µg/mL (Escherichia coli [5]): 17 mm
13 | Clc1ccc(Cn2c(-c3ccc(Cl)c(Cl)c3)nc3ccccc32)cc1Cl |  |  | 11 |  | 
14 | Oc1ccc(Cn2c(-c3ccc(O)cc3)nc3ccccc32)cc1 |  |  | 11 |  | 
15 | CC(C)c1ccc(-c2nc3ccccc3s2)cc1 | 13 |  | 15 | 20 | log reduction in bacterial count (Bacillus cereus [4]): 3; Time (Staphylococcus aureus [10]): <48 h
16 | Cc1ccc(Cn2c(-c3ccc(C)cc3)nc3ccccc32)cc1 | 12 | 18 | 13 |  | 
17 | CN(C)c1ccc(Cn2c(-c3ccc(N(C)C)cc3)nc3ccccc32)cc1 | 11 | 17 | 16 |  | 
18 | Brc1ccc(Cn2c(-c3ccc(Br)cc3)nc3ccccc32)cc1 |  | 16 | 13 | 15 | 
19 | CCOc1cc(Cn2c(-c3ccc(O)c(OCC)c3)nc3ccccc32)ccc1O | 23 |  |  |  | zone of inhibition at 200 µg/mL (Escherichia coli [5]): 14 mm; Time (Staphylococcus aureus [10]): <24 h
20 | FC(F)(F)Oc1ccc(Cn2c(-c3ccc(OC(F)(F)F)cc3)nc3ccccc32)cc1 | 10 | 23 | 11 |  | Time (Vibrio cholerae [1]): <24 h; Time (Staphylococcus aureus [10]): <48 h
21 | CCCCCCCn1c(CCCCCC)nc2ccccc21 | 12 | 16 | 21 | 15 | 
22 | CCOc1ccc(-c2nc3ccccc3s2)cc1OC | 12 | 16 | 15 |  | 
23 | O=C(O)c1cn(C2CC2)c2cc(N3CCNCC3)c(F)cc2c1=O [CIPROFLOXACIN] |  |  |  |  | Time (Shigella dysenteriae [11]): <72 h; Time (Staphylococcus aureus [12]): 48 h; diameter of the inhibition zone (DIZ) (Bacillus cereus [13]): 14 mm; Time (Vibrio cholerae [14]): 48 h; Time (Bacillus cereus [15]): 48 h; diameter of the inhibition zone (DIZ) (Shigella dysenteriae [16]): 14 mm; diameter of the inhibition zone (DIZ) (Vibrio cholerae [17]): 24 mm
24 | O=[N+]([O-])c1ccc(-c2nc3ccccc3s2)cc1 |  |  | 13 | 14 | 
25 | FC(F)(F)c1ccc(Cn2c(-c3ccc(C(F)(F)F)cc3)nc3ccccc32)cc1 | 22 | 13 | 19 |  | Time (Escherichia coli [18]): <48 h; zone of inhibition at 200 µg/mL (Escherichia coli [5]): 22 mm
